High-throughput results deposited in PubChem by several laboratories.
This is a sample that favours compounds with a hit; in the whole collection about 7.1% have one here.
HCT116 bCat-KO = beta-catenin-lacking colon tumor cell growth suppression; HCT116 beta-catenin knockout viability, CellTiter-Glo, 60 h; hits give low values; viability, % at 10 µM; 1.5% of 140,000 active; AID 818;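 active means viability at or under a set limit, the compound median less 4 SD, cut at about 6% in these data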;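 further: 0% = Hyamine 1622 control at 20 µM and 100% = untreated cell control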
PTEN del growth = suppresses growth of cells with PTEN deletion | HCT116 PTEN-null viability, CellTiter-Glo, 60 h; hits give low values | viability, % at 10 µM | 1.2% of 140,000 active;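 active means viability at or below a set limit, 4 SD under the median of all tested compounds, cut at about 3.7% in these data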;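 further: PTEN knockout HCT116 line with beta catenin targeted HCT116 as companion control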
Fibroblast inh = blocks proliferation of human lung fibroblasts. 1.1% of 85,000 active. LL 47 human lung fibroblast viability, ATP luminescence; hits give low values. viability, % at 10 µM;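 active means viability at or below 50% in the single dose screen; inactive means viability above 50%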;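 further: compound exposure lasted 72 h before the ATP readout; 100% = median luminescence of untreated cell-only wells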
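Assay system: human lung fibroblast line LL 47, low passage. Input: 1,150 fibroblasts seeded per well. Times: overnight cell rest, 72 h compound treatment at 37 °C. Evaluation: % viability of median cell-only signal. Technique: luminescent ATP detection, CellTiter-Glo. Control set: cell-only wells, no compound.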
H69AR inhibit = growth inhibitors of human H69AR lung tumor cells; H69AR lung tumor viability, ATP luminescence, 72 h; hits give low values; viability, % at 10 µM; 6% of 85,000 active; AID 598;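 active means viability at or below 40%; inactive means viability above 40%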;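 further: multidrug resistant small cell line overexpressing MRP-1 efflux transporter; 100% = mean luminescence of untreated control wells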
HUVEC prolif 384 = inhibitors of human endothelial cell proliferation; HUVEC proliferation, CellTiter-Glo luminescence, 72 h; hits give low values; viability, % at 10 µM (by protocol); 1.1% of 86,000 active; AID 648;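 active means viability at or below 30%; inactive means viability above 30%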;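 further: 100% = median luminescence of DMSO-only cell control wells on each plate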
Cav3 T inh = inhibitors of human Cav3.2 T-type calcium channel. 4% of 100,000 active. Cav3.2-expressing cells, Fluo-4 calcium fluorescence FDSS; hits give low values. B-score at 10 µM. O95180;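 active means single-dose well whose peak fluorescence ratio is a statistical outlier from its plate by either plate-standardised score or position-corrected B-score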
Target sequence (O95180 whole entry, looked up): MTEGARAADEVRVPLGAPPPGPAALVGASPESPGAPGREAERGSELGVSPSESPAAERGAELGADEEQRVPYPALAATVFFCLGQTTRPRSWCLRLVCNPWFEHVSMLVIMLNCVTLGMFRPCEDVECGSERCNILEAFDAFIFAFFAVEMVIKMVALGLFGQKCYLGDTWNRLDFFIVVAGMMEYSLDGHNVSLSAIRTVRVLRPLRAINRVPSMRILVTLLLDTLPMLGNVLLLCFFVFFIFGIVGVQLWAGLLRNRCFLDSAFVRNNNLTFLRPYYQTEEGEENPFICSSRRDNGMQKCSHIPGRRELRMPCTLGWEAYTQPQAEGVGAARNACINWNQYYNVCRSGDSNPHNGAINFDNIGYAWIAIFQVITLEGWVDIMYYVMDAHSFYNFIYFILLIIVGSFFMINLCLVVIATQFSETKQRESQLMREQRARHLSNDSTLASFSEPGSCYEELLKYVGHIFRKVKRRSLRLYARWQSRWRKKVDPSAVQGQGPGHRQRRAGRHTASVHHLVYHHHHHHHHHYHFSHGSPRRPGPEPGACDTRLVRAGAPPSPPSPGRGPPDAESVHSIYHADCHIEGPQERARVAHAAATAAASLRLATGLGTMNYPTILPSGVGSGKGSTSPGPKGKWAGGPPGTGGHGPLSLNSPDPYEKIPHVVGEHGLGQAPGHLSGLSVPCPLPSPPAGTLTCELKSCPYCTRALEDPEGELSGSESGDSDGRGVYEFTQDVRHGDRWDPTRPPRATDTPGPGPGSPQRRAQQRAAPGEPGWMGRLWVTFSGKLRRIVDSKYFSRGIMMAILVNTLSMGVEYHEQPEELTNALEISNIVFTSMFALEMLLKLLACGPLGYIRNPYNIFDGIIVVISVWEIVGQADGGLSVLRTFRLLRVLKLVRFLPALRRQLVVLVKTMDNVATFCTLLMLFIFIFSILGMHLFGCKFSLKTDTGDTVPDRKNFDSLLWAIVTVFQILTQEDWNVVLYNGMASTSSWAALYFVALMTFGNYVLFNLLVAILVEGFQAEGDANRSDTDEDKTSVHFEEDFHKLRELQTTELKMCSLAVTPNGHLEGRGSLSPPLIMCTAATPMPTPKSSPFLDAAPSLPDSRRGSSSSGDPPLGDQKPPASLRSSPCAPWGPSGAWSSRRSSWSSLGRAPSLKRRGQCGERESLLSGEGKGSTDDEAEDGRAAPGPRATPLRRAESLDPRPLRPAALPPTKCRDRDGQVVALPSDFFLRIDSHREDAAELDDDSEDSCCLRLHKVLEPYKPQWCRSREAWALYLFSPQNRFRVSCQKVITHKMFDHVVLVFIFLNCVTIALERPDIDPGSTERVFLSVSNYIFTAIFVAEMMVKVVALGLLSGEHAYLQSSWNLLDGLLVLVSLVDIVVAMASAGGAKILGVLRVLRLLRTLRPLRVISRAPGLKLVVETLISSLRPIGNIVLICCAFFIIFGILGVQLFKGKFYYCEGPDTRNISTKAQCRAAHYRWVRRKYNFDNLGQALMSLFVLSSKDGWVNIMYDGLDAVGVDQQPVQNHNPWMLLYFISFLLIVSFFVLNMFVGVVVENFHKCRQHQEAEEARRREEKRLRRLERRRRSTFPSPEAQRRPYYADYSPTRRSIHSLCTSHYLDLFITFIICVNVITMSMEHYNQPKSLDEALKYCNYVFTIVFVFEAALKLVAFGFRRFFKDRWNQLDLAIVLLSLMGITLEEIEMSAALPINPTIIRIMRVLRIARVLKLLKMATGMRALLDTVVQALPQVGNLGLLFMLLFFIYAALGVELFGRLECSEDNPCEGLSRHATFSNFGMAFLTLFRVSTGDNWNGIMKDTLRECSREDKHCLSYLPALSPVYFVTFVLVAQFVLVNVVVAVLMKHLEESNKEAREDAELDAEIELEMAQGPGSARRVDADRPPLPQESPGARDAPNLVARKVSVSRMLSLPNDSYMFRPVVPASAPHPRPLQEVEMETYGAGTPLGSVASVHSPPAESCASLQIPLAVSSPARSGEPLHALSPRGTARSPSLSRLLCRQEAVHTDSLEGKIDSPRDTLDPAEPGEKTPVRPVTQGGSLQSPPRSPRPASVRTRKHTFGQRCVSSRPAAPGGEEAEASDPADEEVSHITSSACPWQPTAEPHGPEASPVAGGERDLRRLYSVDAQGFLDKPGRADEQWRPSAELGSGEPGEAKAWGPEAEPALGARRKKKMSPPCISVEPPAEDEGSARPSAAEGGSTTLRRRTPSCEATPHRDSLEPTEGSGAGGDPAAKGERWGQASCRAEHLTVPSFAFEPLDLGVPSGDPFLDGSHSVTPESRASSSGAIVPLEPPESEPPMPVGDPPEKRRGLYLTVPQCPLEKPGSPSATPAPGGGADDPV
* = called active by the depositor.

How did CC(C)(C)Nc1nc(NN)nc(NC(C)(C)C)n1 do in these assays?
HCT116 bCat-KO: 83; PTEN del growth: 76; Cav3 T inh: -0.76

How did O=C(Nc1nc(-c2ccccn2)cs1)c1ccc(Br)s1 do in these assays?
HCT116 bCat-KO: 7; PTEN del growth: 13; Fibroblast inh: 27*; H69AR inhibit: 13*; HUVEC prolif 384: 24*; Cav3 T inh: 1.7

How did CCCn1c(C)cc(=O)c2cc(NC(=O)c3cnccn3)ccc21 do in these assays?
HCT116 bCat-KO: 7; PTEN del growth: 48; Fibroblast inh: 98; H69AR inhibit: 7.2*; HUVEC prolif 384: 96; Cav3 T inh: 0.13

How did CCOc1ccc(-n2nc3ccc(NC(=O)c4ccc5c(c4)OCCO5)cc3n2)cc1 do in these assays?
HCT116 bCat-KO: 87; PTEN del growth: 80; Fibroblast inh: 28*; H69AR inhibit: 13*; HUVEC prolif 384: 41; Cav3 T inh: 0.0071

What do the screens show for `Fc1cc(F)c2nc(Nc3nc4cc5c(cc4s3)OCO5)sc2c1`?
HCT116 bCat-KO: 1.3*; PTEN del growth: 6

Results for CCN(CC)S(=O)(=O)c1cc([N+](=O)[O-])ccc1NNC(=O)Nc1ccc(Cl)c(Cl)c1 ?
HCT116 bCat-KO: 1.4*; PTEN del growth: 1.0*; Fibroblast inh: 43*; H69AR inhibit: 2.9*; HUVEC prolif 384: 41; Cav3 T inh: -3.7

Results for COc1cccc(NC(=O)CSc2nnc(Cc3cccn3C)n2-c2ccc(F)cc2)c1 ?
HCT116 bCat-KO: 84; PTEN del growth: 88; Fibroblast inh: 93; H69AR inhibit: 52; HUVEC prolif 384: 101; Cav3 T inh: -5*

What do the screens show for `COc1cc(N(C(=O)Cc2cccs2)C(C(=O)NC2CCCCC2)c2ccc(C)cc2)ccc1-n1cnnn1` (centres undefined)?
HCT116 bCat-KO: 15; PTEN del growth: 1.4*

What do the screens show for `CCn1c(SCC(=O)N2CCc3ccccc32)nnc1-c1ccco1`?
HCT116 bCat-KO: 92; PTEN del growth: 101; Cav3 T inh: 0.21

Results for CCc1cccc(NC(=O)CSC2=NS(=O)(=O)c3ccccc32)c1 ?
HCT116 bCat-KO: 83; PTEN del growth: 87; Fibroblast inh: 50*; H69AR inhibit: 3.5*; HUVEC prolif 384: 50; Cav3 T inh: -5.4*

What do the screens show for `COc1cccc2cc(-c3nnc(SCC(=O)NCc4ccccc4)n3C)oc12`?
HCT116 bCat-KO: 81; PTEN del growth: 84; Fibroblast inh: 95; H69AR inhibit: 80; HUVEC prolif 384: 84; Cav3 T inh: -0.41

Results for CCOc1ccccc1CN(CCc1ccc2c(c1)OCO2)Cc1ccccn1 ?
HCT116 bCat-KO: 55; PTEN del growth: 57; Fibroblast inh: 83; H69AR inhibit: 53; HUVEC prolif 384: 100; Cav3 T inh: -4.3*

Results for O=C(CCc1nc2cccnc2n1Cc1ccccc1)NCCc1ccc(Cl)cc1 ?
HCT116 bCat-KO: 88; PTEN del growth: 87; Fibroblast inh: 97; H69AR inhibit: 83; HUVEC prolif 384: 77; Cav3 T inh: -7.2*

How did CCOC(=O)N1CCC(NC(=O)CSc2cc(=O)n(C)c3ccc(Cl)cc23)CC1 do in these assays?
Fibroblast inh: 99; H69AR inhibit: 79; HUVEC prolif 384: 69

What do the screens show for `COc1cc2c(C(=O)Nc3ccc4c(c3)OCO4)cn(CC(C)C)c(=O)c2cc1OC`?
HCT116 bCat-KO: 61; PTEN del growth: 63; Fibroblast inh: 99; H69AR inhibit: 92; HUVEC prolif 384: 91

Results for Cc1ccc(NC(=O)CSc2n[nH]c(=O)n2C2CC2)cc1S(=O)(=O)N1CCOCC1 ?
HCT116 bCat-KO: 90; PTEN del growth: 95

Results for N#Cc1ccc(CSc2nnc(-c3cccs3)n2-c2ccccc2)cc1 ?
HCT116 bCat-KO: 78; PTEN del growth: 82; Fibroblast inh: 107; H69AR inhibit: 79; HUVEC prolif 384: 99; Cav3 T inh: -5.8*

How did Cc1cc(/C=N/n2cnnc2)c(C)n1-c1ccc(OCc2ccc(Cl)cc2)cc1 do in these assays?
HCT116 bCat-KO: 5.3*; PTEN del growth: 6; Fibroblast inh: 82; H69AR inhibit: 5.8*; HUVEC prolif 384: 64; Cav3 T inh: 0.15

Results for Cc1ccc2c(c1)cc(CN(Cc1ccc3c(c1)OCO3)S(=O)(=O)c1ccccc1)c1nnnn12 ?
HCT116 bCat-KO: 81; PTEN del growth: 99; Fibroblast inh: 56; H69AR inhibit: 31*; HUVEC prolif 384: 95; Cav3 T inh: -1.6

What do the screens show for `CNC(=O)CSc1nnc(-c2ccco2)n1-c1ccc(C)cc1`?
HCT116 bCat-KO: 89; PTEN del growth: 96; Fibroblast inh: 98; H69AR inhibit: 98; HUVEC prolif 384: 97; Cav3 T inh: 0.2

What do the screens show for `CCOC(=O)c1[nH]c2ccc(F)cc2c1NC(=O)CN1CCN(C/C=C/c2ccccc2)CC1`?
HCT116 bCat-KO: 56; PTEN del growth: 48; Fibroblast inh: 14*; H69AR inhibit: 3.6*; HUVEC prolif 384: 2.6*
